In data set [1] the test system is db/db mice. Nature of the data set: Acute blood glucose lowering after single intraperitoneal dose in db/db mice. It counts as in vivo. The conditions noted are these: 20 nmol/kg single intraperitoneal dose. The procedure, abridged:
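Male 10-week-old db/db mice (type 2 diabetic), six groups of eight, with blood glucose measured before treatment. A single intraperitoneal dose of 20 nmol/kg (dosed by peptide content) was given, diluted in sterile normal saline. Blood glucose was read at 0.5 h, then hourly from 1 to 15 h. Controls were saline (same volume), reference peptides at 20 nmol/kg, and peptide-free nanoparticle carrier at 42.1 μg/kg.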

The conditions of data set [2]: cited from earlier work.
The test system of data set [3] is db/db mice. The data set is described as follows: Chronic 12-week daily administration in db/db mice. It counts as in vivo. The conditions noted are these: daily i.p. 12 weeks, 20 nmol/kg (SC 42.1 μg/kg), mean ± SEM, n=8.
Data set [4] has as its system INS-1 cells. Nature of the data set: Insulin receptor beta subunit expression in INS-1 cells. It counts as cell-based. The conditions noted are these: 10 nM SCD/peptides or 210 nM SeNPs/SC, 48 h, Western blot IR-β. On the technique in general: Immunoblotting shows a protein as a band on a membrane.
Data set [5] deals with INS-1 cells. Nature of the data set: Glucose uptake of INS-1 cells. It counts as cell-based. The following applies: 10 nM SCD/peptides or 210 nM SeNPs/SC, KRBH buffer with 16.7 mM glucose, 20 min.

Ends that are not written are not given here.

As for “HSDAVFTDNYTRLRKQVAAKKYLQSIKNKRY-NH2 (C-terminus assumed) [BAY55-9837]”, in the data set with db/db mice [1], the “hypoglycemic effect” value is on record as “momentary hypoglycemic effect within 30 min”. Besides, in data set [2] (in vivo), the half-life is ~ 5 min. In the data set with db/db mice [3], this substance registered a CHOL of 2.55 ± 0.25 mmol/L, a Free fatty acid of 1.30±0.19 mEq/L, an HDL-C of 1.46 ± 0.20 mmol/L and an LDL-C of 0.63 ± 0.12 mmol/L. In the data set on db/db mice [3], this substance returned a TG of 1.93 ± 0.14 mmol/L, a Water consumption of 27.2 ± 1.90 g/day and a Whole white fat of 15.3 ± 1.28 g. The “insulin receptor expression level vs PBS group” value in the data set on INS-1 cells [4] was determined as 1.25 fold. Further, the glucose uptake with INS-1 cells [5] is recorded as 1.44 mM.
As for “pituitary adenylate cyclase activating peptide [PACAP]”, in data set [2] (abstract, comparator for SCD half-life, ref not given), the “half-life of wild PACAP” value is recorded as ~ 5 min.

The values are drawn from paper PMC5367579 (International Journal of Nanomedicine, 2017).
